Assay results as given in ChEMBL document CHEMBL4402517, “Rational modification of Mannich base-type derivatives as novel antichagasic compounds: Synthesis, in vitro and in vivo evaluation” (Bioorg Med Chem, 2019).
Activity calls are given as the source filed them. No cut-off for these calls is given here.

Legend:
[1] = system: Trypanosoma cruzi; experiment: (§1) Antitrypanosomal activity against Trypanosoma cruzi MHOM/Pe/2011/Arequipa;DTU 5 bloodstream trypomastigote infected in BALB/c mouse assessed as parasite-free bone marrow in chronic phase at 20 mg/kg/day, po administered for 5 consecutive days starting from day 70 post infection followed by cyclophosphamide induced immunosuppression on day 80 post infection measured after day 100 post infection by PCR method relative to control; type: functional
Summary of the method: (§2)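 Female BALB/c mice (10–12 weeks, three per group) were infected i.p. with 5 × 10^5 Arequipa bloodstream trypomastigotes. Dosing was oral, 20 mg/kg/day for 5 days, as a suspension in 5% DMSO/0.5% HPMC. Cyclophosphamide 200 mg/kg i.p. was given at day 80 pi. At necropsy (day 100) tissues were tested by PCR on the splice leader region (primers TC/TC1, 300 bp). Scored as x/3 mice positive.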

[2] = Selectivity index, ratio of IC50 for African green monkey Vero cells to IC50 for Trypanosoma cruzi MHOM/Pe/2011/Arequipa;DTU 5; type: toxicity; conditions: read-out: Selectivity Index
Summary of the method: (§3)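 SI = Vero IC50 / epimastigote IC50. Vero cells were grown in RPMI-1640 with 10% FBS, seeded at 0.8 × 10^4 cells/well, exposed to 10.0–200.0 µM for 72 h, then given MTT for 4 h. Epimastigotes were grown in MTL with 10% FBS at 28 °C, 5 × 10^5/mL, exposed to 6.3–50 µM for 48 h, then resazurin for 24 h (570/600 nm). IC50s came from nonlinear regression.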

[3] = system: Trypanosoma cruzi; experiment: as §1, with “trypomastigotes” for “trypomastigote”, “stomach” for “bone marrow”; type: functional; summary of the method: as §2
[4] = system: Vero; experiment: Cytotoxicity against African green monkey Vero cells measured after 72 hrs by MTT assay; type: cell-based; conditions: Chlorocebus sabaeus
Summary of the method: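 Log-phase Vero cells (0.8 × 10^4/well) in RPMI-1640 + 10% heat-inactivated FBS at 37 °C, 5% CO2 were exposed 72 h to serial dilutions (10.0–200.0 µM; stocks in DMSO). MTT was then added for 4 h and absorbance read. Quadruplicates, three experiments; IC50 by nonlinear regression.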

[5] = (§4) Toxicity in BALB/c mouse infected with Trypanosoma cruzi MHOM/Pe/2011/Arequipa;DTU 5 bloodstream trypomastigote assessed as increase in serum alanine aminotransferase level in chronic phase at 20 mg/kg/day, po administered for 5 consecutive days starting from day 70 post infection and measured at day 76 post infection relative to control; type: organism-based; conditions: in vivo
Summary of the method: (§5)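 Female BALB/c mice (10–12 weeks, 14–20 g; groups of three) were infected i.p. with 5 × 10^5 Arequipa bloodstream trypomastigotes. Dosing was oral at 20 mg/kg/day for 5 days, from day 8 pi (acute) or day 70 pi (chronic), as a 2 mg/ml suspension in 5% DMSO/0.5% HPMC; controls received vehicle. Cyclophosphamide 200 mg/kg i.p. was given at day 80 pi. Serum was collected 2 days post-treatment and at necropsy by cardiac puncture and compared with infected untreated controls.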

[6] = system: Trypanosoma cruzi; experiment: as §1, with “muscle” for “bone marrow”, “acute” for “chronic”, “8” for “70”; type: functional; summary of the method: as §2
[7] = system: Trypanosoma cruzi; experiment: Antitrypanosomal activity against Trypanosoma cruzi MHOM/Pe/2011/Arequipa;DTU 5 epimastigote assessed as effect on glycerol excretion at IC50 after 72 hrs by H NMR method relative to control; type: functional, organism-based
Summary of the method: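 Cells were spun at 800 × g for 10 min and culture supernatants analysed by 1H NMR. Catabolite peaks were expressed as % variation versus untreated parasites.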

[8] = system: Trypanosoma cruzi; experiment: as §1, with “spleen” for “bone marrow”; type: functional; summary of the method: as §2
[9] = system: Trypanosoma cruzi; experiment: Antitrypanosomal activity against Trypanosoma cruzi MHOM/Pe/2011/Arequipa;DTU 5 bloodstream trypomastigotes infected in BALB/c mouse assessed as reduction in serum Ig-G level in acute phase at 20 mg/kg/day, po administered for 5 consecutive days starting from day 8 post infection followed by cyclophosphamide induced immunosuppression on day 80 post infection and measured at day 100 post infection by ELISA; type: functional, organism-based
Summary of the method: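 Sera came from infected BALB/c mice (three per group) dosed orally at 20 mg/kg/day for 5 days. Sampling points: 2 days after treatment, the day before immunosuppression (acute only) and necropsy day. Anti-T. cruzi IgG was measured by indirect ELISA using parasite Fe-SOD as antigen, read as OD at 492 nm.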

[10] = system: Trypanosoma cruzi; experiment: as §1, with “oesophagus” for “bone marrow”; type: functional; summary of the method: as §2
[11] = system: Trypanosoma cruzi; experiment: Trypanocidal activity against Trypanosoma cruzi TINF/CH/1956/Tulahuen;DTU 6 trypomastigote forms infected in BALB/c albino mouse measured after 24 hrs by Neubauer chamber method; conditions: TINF/CH/1956/Tulahuen;DTU 6, 24 h
[12] = system: Trypanosoma cruzi; experiment: Antitrypanosomal activity against Trypanosoma cruzi TINF/CH/1956/Tulahuen;DTU 6 epimastigotes measured after 72 hrs by Neubauer hemocytometer; type: functional, organism-based; conditions: TINF/CH/1956/Tulahuen;DTU 6, 72 h
[13] = (§6) Toxicity in BALB/c mouse infected with Trypanosoma cruzi MHOM/Pe/2011/Arequipa;DTU 5 bloodstream trypomastigote assessed as decrease in serum lactate dehydrogenase level in acute phase at 20 mg/kg/day,po administered for 5 consecutive days starting from day 8 post infection and measured at day 14 post infection by biochemical analysis relative to control; type: organism-based; parameters: scale not given: the % may be the effect or the level left; conditions: in vivo; summary of the method: as §5
[14] = system: Trypanosoma cruzi; experiment: as §1, with “trypomastigotes” for “trypomastigote”, “stomach” for “bone marrow”, “acute” for “chronic”, “8” for “70”; type: functional; summary of the method: as §2
[15] = system: Trypanosoma cruzi; experiment: as §1, with “spleen” for “bone marrow”, “acute” for “chronic”, “8” for “70”; type: functional; summary of the method: as §2
[16] = as §4, with “decrease” for “increase”, “lactate dehydrogenase” for “alanine aminotransferase”; type: organism-based; parameters: scale not given: the % may be the effect or the level left; conditions: in vivo; summary of the method: as §5
[17] = system: Trypanosoma cruzi; experiment: Antitrypanosomal activity against Trypanosoma cruzi MHOM/Pe/2011/Arequipa;DTU 5 epimastigotes measured after 72 hrs by Neubauer hemocytometer; type: functional, organism-based; conditions: MHOM/Pe/2011/Arequipa;DTU 5, 72 h
[18] = as §6, with “urea” for “lactate dehydrogenase”, “mg/kg/day, po” for “mg/kg/day,po”; type: organism-based; parameters: scale not given: the % may be the effect or the level left; conditions: in vivo; summary of the method: as §5
[19] = Selectivity index, ratio of IC50 for African green monkey Vero cells to IC50 for Trypanosoma cruzi IRHOD/CO/2008/SN3;DTU 1; type: toxicity; conditions: read-out: Selectivity Index; summary of the method: as §3
[20] = Selectivity index, ratio of IC50 for African green monkey Vero cells to IC50 for Trypanosoma cruzi TINF/CH/1956/Tulahuen;DTU 6 amastigote forms; type: toxicity; conditions: read-out: Selectivity Index
Summary of the method: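 Vero cells (1 × 10^4/well) were infected with trypomastigotes at MOI 10:1 for 24 h and washed with PBS. They were then exposed to 3.1–50 µM for 72 h at 37 °C in 5% CO2, and amastigotes were counted after Giemsa staining. Triplicates in two determinations; nonlinear regression.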

[21] = as §4, with “as change” for “as increase”, “infection” for “infection and”, “measured on” for “measured at”, “day 100” for “day 76”; type: organism-based; conditions: in vivo; summary of the method: as §5

| Structure (SMILES) | Activity [1] [%] | selectivity ratio [2] | Activity [3] [%] | IC50 [4] [µM] | Activity [5] | Activity [6] [%] | Activity [7] | Activity [8] [%] | Activity [9] | Activity [10] [%] | IC50 [11] [µM] | IC50 [12] [µM] | Activity [13] | Activity [14] [%] | Activity [15] [%] | Activity [16] | IC50 [17] [µM] | Activity [18] | selectivity ratio [19] | selectivity ratio [20] | further results |
| --- | --- | --- | --- | --- | --- | --- | --- | --- | --- | --- | --- | --- | --- | --- | --- | --- | --- | --- | --- | --- | --- |
| O=C(Cn1ccnc1[N+](=O)[O-])NCc1ccccc1 [BENZNIDAZOLE] | 38 | > 7.6 | 38 | > 200 | > 40% | 25 | Active | 38 | Active | 38 | 6.7 | 25.3 | <= 10% | 25 | 25 | <= 10% | 26.2 | <= 30% | > 13.1 | > 51.7 | Activity [21]: > 10% |
| O=C(CCN1CCN(c2ccc(Cl)cc2)CC1)c1ccc(O)cc1 | 63 | 5.6 | 63 | 104 | <= 10% | 50 | Active | 63 | Active | 63 | 2.1 | 10.6 | <= 20% | 50 | 50 | <= 10% | 18.6 | <= 10% | 8.6 | 34.5 | Activity [21]: > 10% |
| O=C(CCN1CCN(c2ccc(C(F)(F)F)cc2)CC1)c1ccc(O)cc1 | 50 | 4.7 | 50 | 107 | > 40% | 13 | Active | 50 | Active | 50 | 2.3 | 14.8 | <= 20% | 13 | 13 | <= 20% | 22.7 | <= 10% | 8.5 | 27.4 | Activity [21]: > 10% |
